High-throughput results (PubChem)
A selection: hits, their analogues and other compounds. The true share with any hit is near 1%.
Yeast eIF2B – GCN4-lacZ reporter reduction in eIF2B-epsilon mutant yeast, primary screen, S. cerevisiae, eIF2B-epsilon R284H, Beta-Glo luminescence; inhibition, % at 25 µM (by protocol); 27,000 tested, 0.91% active;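 active means mutant luminescence inhibited past about 50% while wild type luminescence and mutant growth stay under set limits, limit read from the data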
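Times: 16 h growth with compound at 30 °C, 90 min Beta-Glo step; Assay system: yeast eIF2B-epsilon R284H mutant carrying GCN4–beta-galactosidase fusion; Measure: % inhibition of reporter signal and growth versus controls; Dosing: one concentration, 25 µM, 0.25% DMSO; Buffer or medium: YPD yeast growth medium; Measured by: Beta-Glo luminescence plus absorbance at 595 nm.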
Yeast tox – yeast growth toxicity, wild-type and mutant, primary screen, cytotoxicity control for eIF2B function restoration project, wild-type and eIF2Bepsilon R284H mutant, A595. AID 685, 2007. 30,000 tested, 0.3% active. S. cerevisiae wild-type growth, A595 turbidity, 16 h. growth inhibition, % at 25 µM (by protocol);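 active means mutant and wild-type yeast strains alike exhibit over 30% growth inhibition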
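System: S. cerevisiae wild-type or eIF2Bepsilon-R284H mutant strain; times: 16 h growth with compound, 30 °C; signal: absorbance at 595 nm (turbidity); measure: growth inhibition (%) versus cell controls and blanks; compound: 25 µM single dose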
Each line names hits and unclear results; the compound was inactive in the other large screens; ! = not confirmed by another sample.

Cc1ccccc1N1C(=O)c2ccccc2NC1c1ccncc1 (stereo not given)	none (no result: Yeast eIF2B)
c1ccc2[nH]c(CSc3nc4ccccc4o3)nc2c1	none
CC1(C)CC(=O)C(/C=N/n2c(C(F)(F)F)nc3ccccc3c2=O)=C(O)C1	none
CC(=O)Nc1cc(C(F)(F)F)ccc1OCCOc1ccccc1	Yeast eIF2B 55
CCOC(=O)CSc1nc2ccccc2n1CC(=O)NC(C)(C)C	none
O=C(c1ccccc1)N1CCc2ccccc21	none
CCOC(=O)c1cc(S(=O)(=O)N2CCN(C(=O)OCC)CC2)cn1C	Yeast eIF2B 67
Cc1ccc(-n2c(C)cc(C3N=C(N)Nc4nc5ccccc5n43)c2C)c(C)c1 (stereo not given)	Yeast tox 92
CCOC(=O)c1c(NC(=O)CN(C)C)sc(C(=O)N(CC)CC)c1C	none
C/C(=C\C(=O)c1ccccc1)Nc1ccc(O)cc1	none
CCCCCNC(CC(=O)Nc1ccc(OC)cc1)C(=O)O (stereo not given)	none
Cc1cccnc1Nc1nc(-c2ccc(O)cc2)cs1	Yeast tox 36 (no result: Yeast eIF2B)
CN1CCc2nc(SCCOc3ccccc3)c(C#N)cc2C1	Yeast eIF2B 70
COC(=O)c1nn(-c2ccc3c(c2)OCO3)cc1O	none
CCCCN(C(=O)Cn1nnc2ccccc21)C(C(=O)NCCOC)c1ccccc1 (stereo not given)	Yeast eIF2B 57
Cc1ccc(-n2nc(C)c3c2OC(N)=C(C#N)C3c2ccccc2F)cc1 (stereo not given)	none
Nc1ccc2nc(-c3ccccc3)sc2c1	Yeast eIF2B 72
CN(c1ccccc1)c1nc(-n2ccnc2)nc(-n2ccnc2)n1	none
COc1ccccc1CC(=O)N1CCCC1	none (no result: Yeast eIF2B)
CC1=C(C#N)C(Nc2ccc(C)cn2)(C(F)(F)F)C(=O)N1 (stereo not given)	none
C=CCNc1nnc(SC2CC(=O)N(c3ccc(OCCC)cc3)C2=O)s1 (stereo not given)	Yeast tox 60
CCOCCCNC(=O)C1CCN(c2cc(C)nc3c(-c4ccc(OC)c(OC)c4)c(C)nn23)CC1	Yeast eIF2B 63
CCOC(=O)C1=C(c2ccccc2)N(C)C(=O)NC1c1ccc(O)c(OC)c1 (stereo not given)	Yeast eIF2B 50
CCC1Oc2ccc(C)cc2N(CC(=O)N(Cc2ccc(C)o2)C2CCCC2)C1=O (stereo not given)	none
CC(NC(=O)C(C)(C)C)c1nc2ccccc2n1C (stereo not given)	none
N#Cc1c(N2CCOCC2)nc(-c2ccco2)c2c1CCCC2	Yeast eIF2B 57
Cc1nnc(NC2CCCCC2)[nH]c1=O	Yeast eIF2B 65
CCCN(CCC)C(=O)CSc1nc2ccccc2c(=O)n1C1CCCC1	none
O=C(NCC(=O)N(Cc1ccco1)C(C(=O)NC1CCCC1)c1ccncc1)c1cccs1 (stereo not given)	none (no result: Yeast tox)
CC(C)CC(c1nnnn1CCc1ccccc1)N1CCC(C(N)=O)CC1 (stereo not given)	none
CCOC(=O)CC(=O)CSc1nc(C)cc(-c2cccnc2)c1C#N	Yeast eIF2B 55
CC1CCc2c(C(=O)N3CCN(S(=O)(=O)c4cccs4)CC3)csc2C1 (stereo not given)	none
Cc1ccc2nc(-c3sc4nc(C)cc(C)c4c3N)[nH]c2c1	none
CCCCCCn1ccc(=N)cc1	none
COC(=O)c1c(C)[nH]c(C(=O)CN2CCOCC2)c1C	none
CCOc1ccc(-n2nc(C(=O)N3CCN(CC)CC3)c3ccccc3c2=O)cc1	none
CC1Cc2ccccc2N1C(=O)CSc1nnc(-c2ccc(S(=O)(=O)N3CCCC3)cc2)o1 (stereo not given)	none
CCC(C)NS(=O)(=O)c1ccc(OCC(=O)Nc2ccc(F)cc2F)cc1 (stereo not given)	none
COCCNC(=O)C(c1ccc(F)cc1)N(CC1CCCO1)C(=O)CCC(=O)Nc1ccccn1 (stereo not given)	none
CCOC(=O)c1[nH]c2ccc(F)cc2c1NC(=O)C1=COCCO1	none
CC(C)(C)C(=O)Cn1c(=N)n(Cc2ccccc2Cl)c2ccccc21	none (no result: Yeast eIF2B)
COc1ccccc1CC(=O)N1CCN(c2cccc(C(F)(F)F)c2)CC1	Yeast eIF2B 50
O=C(NC(Cc1ccccc1)C(=O)OCC(=O)N1CCc2ccccc21)c1ccco1 (stereo not given)	Yeast eIF2B 52
CCCC(=O)Nc1sc(C(=O)OC)c(C)c1C(N)=O	Yeast eIF2B 58
CN1CCN(c2nc(N3CCN(CCO)CC3)nc3ccccc23)CC1	Yeast eIF2B 54.9
CCOC(=O)C1CCN(C(=O)CN(c2ccc3c(c2)OCO3)S(C)(=O)=O)CC1	none
COCCNC(=O)C(C)OC(=O)c1cc2occc2n1C (stereo not given)	none
COC(=O)C1(Cc2ccccc2)NC(c2ccccc2C)C2C(=O)N(c3ccc4c(c3)OCO4)C(=O)C21 (stereo not given)	none
N/C(=N\OC(=O)c1ccccc1Cl)c1cccnc1	none
CCOc1ccc(NC(=O)CN(C)c2ccc(S(=O)(=O)N(C(C)C)C(C)C)cn2)cc1OCC	none
COc1ccc2c(CC#N)c[nH]c2c1	none
O=C(NC1CCCC1)C(c1ccccc1)N(Cc1ccco1)C(=O)Cc1cccs1 (stereo not given)	Yeast eIF2B 57.1
N#C/C(=C/c1ccc(N2CCCCC2)o1)c1cccc(F)c1	none (no result: Yeast eIF2B)
CC(=O)Nc1ccc(NC(=O)Oc2ccccc2)cc1	none
CCC1(C)Cc2c(sc3c2c(=O)n(C)c2nnc(SCc4ccccc4)n32)CO1 (stereo not given)	none
Cc1sc(NC(=O)CSc2nnc(C)c(=O)[nH]2)c(C#N)c1C	none
O=c1/c(=C/c2ccc(O)cc2)sc2n1CCCN=2	Yeast eIF2B 79
CCOc1ccc(OCC)c(S(=O)(=O)NCc2ccccn2)c1	none
O=C(Nc1ccc2c(c1)CCC2)C1CCCO1 (stereo not given)	none
O=C1c2ccccc2C(=O)C1c1ccncc1	Yeast eIF2B 67
Cc1cc(N2C(=O)C(=O)/C(=C(/O)c3ccccc3)C2c2cccs2)no1 (stereo not given)	none
O=C(c1ccc(Cl)cc1)N1CCN(c2ccc(F)cc2)CC1	Yeast tox 59
CCOC(=O)C1=C(c2ccccc2)N=C2SCC(=O)N2C1c1ccc(OC)c(OC)c1 (stereo not given)	none
Cn1c(=O)[nH]c(=O)c2c1nc(SCC(O)CO)n2Cc1ccccc1Cl (stereo not given)	Yeast eIF2B 61
Cc1cc(NC(=O)COC(=O)C(Cc2ccccc2)NC(=O)c2ccco2)no1 (stereo not given)	none
CCOC(=O)c1c(NC(=O)CSc2nc3c(c(=O)n(C)c(=O)n3C)n2CC)sc(C)c1C	none
O=C(NC1CCCC1)c1ccc(S(=O)(=O)N2CCOCC2)cc1	none (no result: Yeast eIF2B)
NC(=O)C1CCN(CCC(=O)Nc2ccc3c(c2)CCC3)CC1	none (no result: Yeast eIF2B)
Cc1ccc2nc(/C(C#N)=C\c3ccc(N4CCOCC4)o3)[nH]c2c1	Yeast eIF2B 64.9 (no result: Yeast tox)
Cc1cccc(C)c1OCC(O)CNS(=O)(=O)c1ccccc1C(=O)N1CCCCC1 (stereo not given)	none
CCOC(=O)C(C(=O)OCC)C(C(=O)OCC)N1CCOCC1 (stereo not given)	Yeast tox 33
CN1CCN(CCC(=O)Nc2ccc3c(c2)OCO3)CC1	Yeast eIF2B 56
COc1ccc(C(=O)OC(COc2ccccc2)Cn2ccnc2)cc1 (stereo not given)	Yeast tox 68
c1ccc(N(c2ccccc2)c2nc(-n3ccnc3)nc(-n3ccnc3)n2)cc1	Yeast tox 101
COC(=O)Nc1cc(C(F)(F)F)ccc1N1CCN(c2ccccc2)CC1	none
